Test results published in ChEMBL document CHEMBL1143881, “Sulfonamidolactam inhibitors of coagulation factor Xa” (Bioorg Med Chem Lett, 2008).

Assays:
[1] = Selectivity for human factor 10a over trypsin
Coagulation factor X = Coagulation factor X (Homo sapiens, UniProt P00742); assay: Inhibition of human factor 10a
How it was run: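 Inhibition constant (Ki) measured against purified human factor Xa; each value is the average of two independent experiments (n = 2).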

[2] = Selectivity for human factor 10a over thrombin
Plasma = assay: Anticoagulant efficacy in human citreated plasma assessed as concentration required to double prothrombin time; type: functional
[3] = Apparent permeability across human Caco-2 cells; type: ADME, cell-based
[4] = Selectivity for human factor 10a over factor 7a
[5] = Half life in dog; type: ADME, organism-based, Canis lupus familiaris; settings: in vivo
[6] = Oral bioavailability in dog; type: ADME, organism-based, Canis lupus familiaris; settings: in vivo
[7] = Clearance in dog; type: ADME, organism-based, Canis lupus familiaris; settings: in vivo

Sequence of Coagulation factor X (P00742 41-179 limits assumed): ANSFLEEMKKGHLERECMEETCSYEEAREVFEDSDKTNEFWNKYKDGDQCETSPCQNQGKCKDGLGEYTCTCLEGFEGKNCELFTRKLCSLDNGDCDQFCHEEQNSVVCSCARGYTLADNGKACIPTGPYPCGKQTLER
Sequence of Coagulation factor X (P00742 235-488 limits assumed): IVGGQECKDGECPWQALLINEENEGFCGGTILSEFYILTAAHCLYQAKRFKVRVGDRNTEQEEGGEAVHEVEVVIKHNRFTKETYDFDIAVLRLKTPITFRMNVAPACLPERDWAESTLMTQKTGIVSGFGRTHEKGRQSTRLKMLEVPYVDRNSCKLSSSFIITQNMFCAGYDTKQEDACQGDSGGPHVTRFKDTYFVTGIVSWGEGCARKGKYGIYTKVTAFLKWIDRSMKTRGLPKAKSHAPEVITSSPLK

SMILES | Selectivity ratio [1] | Ki (Coagulation factor X) | Selectivity ratio [2] | PT (Plasma) | Papp [3] | Selectivity ratio [4] | half-life [5] | bioavailability [6] | clearance [7]
CN(C)Cc1nccn1-c1ccc(N2CCCC(NS(=O)(=O)c3ccc4cc(Cl)ccc4c3)C2=O)c(F)c1 (configuration not stated) | > 1000 | 2.4 nM | > 1000 | 13 µM |  |  |  |  | 
CS(=O)(=O)c1ccccc1-c1ccc(N2CCCC(NS(=O)(=O)c3ccc(Cl)cc3)C2=O)c(F)c1 (configuration not stated) | > 1000 | 23 nM | > 1000 |  |  |  |  |  | 
CS(=O)(=O)c1ccccc1-c1ccc(N2CCCC(NS(=O)(=O)c3cccnc3)C2=O)c(F)c1 (configuration not stated) | > 1000 | 2600 nM | > 1000 |  |  |  |  |  | 
NC(=O)CN(C1CCCN(c2ccc(-n3ccccc3=O)cc2)C1=O)S(=O)(=O)c1cc2ccc(Cl)nc2s1 (configuration not stated) | > 1000 | 0.1 nM | > 1000 | 4.8 µM |  |  |  |  | 
CNC(=O)CN(C1CCCN(c2ccc(-n3ccccc3=O)cc2F)C1=O)S(=O)(=O)c1cc2ccc(Cl)nc2s1 (configuration not stated) | > 1000 | 0.037 nM | > 1000 | 4.2 µM | 0.1 ×10⁻⁶ cm/s |  |  |  | 
COc1ccc(OC2CCCN(c3ccc(-c4ccccc4S(C)(=O)=O)cc3F)C2=O)cc1 (configuration not stated) | > 1000 | 200 nM | > 1000 |  |  | > 1000 |  |  | 
COC(=O)CN(C1CCCN(c2ccc(-c3ccccc3S(C)(=O)=O)cc2F)C1=O)S(=O)(=O)c1ccc2cc(Cl)ccc2c1 (configuration not stated) | > 1000 | 0.88 nM | > 1000 | 89 µM |  |  |  |  | 
O=C1C(NS(=O)(=O)c2ccc3cc(Cl)ccc3c2)CCCN1c1ccc(-n2ccccc2=O)cc1F (configuration not stated) | > 1000 | 0.11 nM | > 1000 | 35 µM |  |  |  |  | 
CS(=O)(=O)c1ccccc1-c1ccc(N2CCCC(NS(=O)(=O)c3ccc4onc(N)c4c3)C2=O)c(F)c1 (configuration not stated) | > 1000 | 19 nM | > 1000 |  |  |  |  |  | 
CS(=O)(=O)c1ccccc1-c1ccc(N2CCCC(NS(=O)(=O)c3cc(Cl)cc(Cl)c3)C2=O)c(F)c1 (configuration not stated) | > 1000 | 730 nM | > 1000 |  |  |  |  |  | 
CS(=O)(=O)c1ccccc1-c1ccc(N2CCCC(NS(=O)(=O)c3cccc4cc(Cl)ccc34)C2=O)c(F)c1 (configuration not stated) | > 1000 | 2.2 nM | > 1000 | 102 µM |  |  |  |  | 
COC(=O)C[N+](C)(C)Cc1nccn1-c1ccc(N2CCCC(NS(=O)(=O)c3ccc4cc(Cl)ccc4c3)C2=O)c(F)c1 (configuration not stated) | > 1000 | 0.35 nM | > 1000 | 13 µM |  |  |  |  | 
CS(=O)(=O)c1ccccc1-c1ccc(N2CCCC(NS(=O)(=O)c3cc(Cl)ccc3Cl)C2=O)c(F)c1 (configuration not stated) | > 1000 | 650 nM | > 1000 |  |  |  |  |  | 
CS(=O)(=O)c1ccccc1-c1ccc(N2CCCC(NS(=O)(=O)c3ccc4ncccc4c3)C2=O)c(F)c1 (configuration not stated) | > 1000 | 73 nM | > 1000 |  |  |  |  |  | 
Cc1c(S(=O)(=O)NC2CCCN(c3ccc(-c4ccccc4S(C)(=O)=O)cc3F)C2=O)sc2ccc(Cl)cc12 (configuration not stated) | > 1000 | 160 nM | > 1000 |  |  |  |  |  | 
CS(=O)(=O)c1ccccc1-c1ccc(N2CCCC(NS(=O)(=O)c3ccccc3)C2=O)c(F)c1 (configuration not stated) | > 1000 | 370 nM | > 1000 |  |  |  |  |  | 
CS(=O)(=O)c1ccccc1-c1ccc(N2CCCC(NS(=O)(=O)Cc3ccccc3)C2=O)c(F)c1 (configuration not stated) | > 1000 | 3200 nM | > 1000 |  |  |  |  |  | 
CS(=O)(=O)c1ccccc1-c1ccc(N2CCCC(NS(=O)(=O)c3ccc(C#N)cc3)C2=O)c(F)c1 (configuration not stated) | > 1000 | 420 nM | > 1000 |  |  |  |  |  | 
O=C1C(NS(=O)(=O)c2ccc3cc(Cl)ccc3c2)CCCN1c1ccc(N2CCCCC2)cc1F (configuration not stated) | > 1000 | 16 nM | > 1000 |  |  |  |  |  | 
O=C1C(NS(=O)(=O)c2cc3ccc(Cl)nc3s2)CCCN1c1ccc(-n2ccccc2=O)cc1 (configuration not stated) | > 1000 | 0.05 nM | > 1000 | 15 µM | 2 ×10⁻⁶ cm/s |  |  |  | 
COc1ccc(C(=O)NC2CCCN(c3ccc(-c4ccccc4S(C)(=O)=O)cc3F)C2=O)cc1 (configuration not stated) | > 1000 | 560 nM | > 1000 |  |  |  |  |  | 
O=C1C(NS(=O)(=O)c2ccc3cc(Cl)ccc3c2)CCCN1c1ccc(-c2ccncc2)cc1F (configuration not stated) | > 1000 | 28 nM | > 1000 |  |  |  |  |  | 
COC(=O)CN(C1CCCN(c2ccc(-n3ccnc3C[N+](C)(C)CC(=O)OC)cc2F)C1=O)S(=O)(=O)c1ccc2cc(Cl)ccc2c1 (configuration not stated) | > 1000 | 0.21 nM | > 1000 | 12 µM |  |  |  |  | 

SMILES | Selectivity ratio [1] | Ki (Coagulation factor X) | Selectivity ratio [2] | PT (Plasma) | Papp [3] | Selectivity ratio [4] | half-life [5] | bioavailability [6] | clearance [7]
COc1ccc(NC2CCCN(c3ccc(-c4ccccc4S(C)(=O)=O)cc3F)C2=O)cc1 (configuration not stated) | > 1000 | 450 nM | > 1000 |  |  |  |  |  | 
CS(=O)(=O)c1ccccc1-c1ccc(N2CCCC(NS(=O)(=O)c3cccc4ccc(Cl)cc34)C2=O)c(F)c1 (configuration not stated) | > 1000 | 18 nM | > 1000 |  |  |  |  |  | 
CS(=O)(=O)c1ccccc1-c1ccc(N2CCCC(NS(=O)(=O)c3ccc(Cl)s3)C2=O)c(F)c1 (configuration not stated) | > 1000 | 5.3 nM | > 1000 |  |  |  |  |  | 
CN(C)CCN(C)C(=O)CN([C@H]1CCCN(c2ccc(-n3ccccc3=O)cc2F)C1=O)S(=O)(=O)c1ccc2cc(Cl)ccc2c1 | > 1000 | 0.016 nM | > 1000 | 1.7 µM |  |  | 387 min | 4% | 19.8 mL/min/kg
COc1ccc(S(=O)(=O)NC2CCCN(c3ccc(-c4ccccc4S(C)(=O)=O)cc3F)C2=O)cc1 (configuration not stated) | > 1000 | 53 nM | > 1000 |  |  |  |  |  | 
CS(=O)(=O)c1ccccc1-c1ccc(N2CCCC(NS(=O)(=O)c3cnc4ccccc4c3)C2=O)c(F)c1 (configuration not stated) | > 1000 | 28 nM | > 1000 |  |  |  |  |  | 
CS(=O)(=O)c1ccccc1-c1ccc(N2CCCC(NS(=O)(=O)c3ccc(N)nc3)C2=O)c(F)c1 (configuration not stated) | > 1000 | 260 nM | > 1000 |  |  |  |  |  | 
O=C1CCCCN1c1ccc(N2CCCC(NS(=O)(=O)c3ccc4cc(Cl)ccc4c3)C2=O)c(F)c1 (configuration not stated) | > 1000 | 10 nM | > 1000 |  |  |  |  |  | 
CS(=O)(=O)c1ccccc1-c1ccc(N2CCCC(N(CC(=O)O)S(=O)(=O)c3ccc4cc(Cl)ccc4c3)C2=O)c(F)c1 (configuration not stated) | > 1000 | 1 nM | > 1000 | 250 µM |  |  |  |  | 
COc1cccc(S(=O)(=O)NC2CCCN(c3ccc(-c4ccccc4S(C)(=O)=O)cc3F)C2=O)c1 (configuration not stated) | > 1000 | 100 nM | > 1000 |  |  |  |  |  | 
CN(C)CCN(C)C(=O)CN(C1CCCN(c2ccc(-n3ccccc3=O)cc2F)C1=O)S(=O)(=O)c1ccc2cc(Cl)ccc2c1 (configuration not stated) | > 1000 | 0.02 nM | > 1000 | 3.3 µM |  |  |  |  | 
CS(=O)(=O)c1ccccc1-c1ccc(N2CCCC(N(CCCO)S(=O)(=O)c3ccc4cc(Cl)ccc4c3)C2=O)c(F)c1 (configuration not stated) | > 1000 | 2.3 nM | > 1000 | 208 µM |  |  |  |  | 
CS(=O)(=O)c1ccccc1-c1ccc(N2CCCC(NS(=O)(=O)c3ccc4cn[nH]c4c3)C2=O)c(F)c1 (configuration not stated) | > 1000 | 19 nM | > 1000 |  |  |  |  |  | 
CS(=O)(=O)c1ccccc1-c1ccc(N2CCCC(NS(=O)(=O)c3ccc(F)c(F)c3)C2=O)c(F)c1 (configuration not stated) | > 1000 | 270 nM | > 1000 |  |  |  |  |  | 
CS(=O)(=O)c1ccccc1-c1ccc(N2CCCC(NS(=O)(=O)c3ccc(-c4ccon4)s3)C2=O)c(F)c1 (configuration not stated) | > 1000 | 26 nM | > 1000 |  |  |  |  |  | 
CN(C)CCN(C)C(=O)CN(C1CCCN(c2ccc(-n3ccccc3=O)cc2F)C1=O)S(=O)(=O)c1cc2ccc(Cl)nc2s1 (configuration not stated) | > 1000 | 0.013 nM | > 1000 | 2.1 µM |  |  |  |  | 
CS(=O)(=O)c1ccccc1-c1ccc(N2CCCC(NS(=O)(=O)c3ccc(Cl)c(Cl)c3)C2=O)c(F)c1 (configuration not stated) | > 1000 | 61 nM | > 1000 |  |  |  |  |  | 
CS(=O)(=O)c1ccccc1-c1ccc(N2CCCC(NS(=O)(=O)c3ccc(F)cc3)C2=O)c(F)c1 (configuration not stated) | > 1000 | 44.5 nM | > 1000 |  |  |  |  |  | 
CCc1ccc(S(=O)(=O)NC2CCCN(c3ccc(-c4ccccc4S(C)(=O)=O)cc3F)C2=O)cc1 (configuration not stated) | > 1000 | 78 nM | > 1000 |  |  |  |  |  | 
COC(=O)CN(C1CCCN(c2ccc(-n3ccccc3=O)cc2)C1=O)S(=O)(=O)c1cc2ccc(Cl)nc2s1 (configuration not stated) | > 1000 | 0.043 nM | > 1000 | 4.4 µM | 3.5 ×10⁻⁶ cm/s |  |  |  | 
CS(=O)(=O)c1ccccc1-c1ccc(N2CCCC(NS(=O)(=O)c3cccc(Cl)c3)C2=O)c(F)c1 (configuration not stated) | > 1000 | 380 nM | > 1000 |  |  |  |  |  | 
CN(C)CCN(C)C(=O)CN(C1CCCN(c2ccc(N3CCCCC3=O)cc2F)C1=O)S(=O)(=O)c1ccc2cc(Cl)ccc2c1 (configuration not stated) | > 1000 | 1.7 nM | > 1000 | 12 µM |  |  |  |  | 
O=C(O)CN(C1CCCN(c2ccc(-n3ccccc3=O)cc2)C1=O)S(=O)(=O)c1cc2ccc(Cl)nc2s1 (configuration not stated) | > 1000 | 0.13 nM | > 1000 | 16 µM |  |  |  |  | 
